Screening data from PubChem BioAssay.
UBC13 polyUb = inhibitors of human UBC13 polyubiquitin chain formation. TR-FRET. inhibition, % at 20 µM. actives 0.47% (n = 330,000). AID 485273; in the data active means inhibition above about 45%, passing the limit was not always enough
Target sequence (P61088 whole entry, looked up): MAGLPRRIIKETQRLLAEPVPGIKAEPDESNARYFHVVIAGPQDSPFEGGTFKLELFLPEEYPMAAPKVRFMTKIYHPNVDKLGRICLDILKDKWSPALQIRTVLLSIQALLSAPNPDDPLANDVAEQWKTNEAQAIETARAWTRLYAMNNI
Apaf-1 inh = inhibitors of human Apaf-1 apoptosome; O14727; actives 0.71% (n = 330,000); reconstituted apoptosome caspase-3 activity, DEVD-Rh110 fluorescence; inhibition, % at 20 µM; active means inhibition of at least 40% at 20 µM
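Assay system: Apoptosome proteins | Medium: pH 7.5 Hepes buffer with CHAPS, BSA, DTT | Also added: Cytochrome c and DEVD-Rh110 substrate | Times: 30 min plus 50 min, RT | Detection: Rhodamine 110 fluorescence at Ex 480/Em 540 nm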
MEKK2mut PB1 HTS = signal of MEK5 binding to mutant human MEKK2 PB1 domain; bead flow cytometry, Alexa488-MEK5 binding to MEKK2 mutant; percent response, % at 10 µM; actives 0.35% (n = 290,000); AID 1530; in the data active means percent response above about 24%, passing the limit was not always enough
MEKK2wt PB1 HTS = raises or lowers MEK5 binding to wildtype human MEKK2 PB1 domain; actives 1.1% (n = 290,000); bead flow cytometry, Alexa488-MEK5 binding to MEKK2 WT; actives lie on both sides; binding response (% of control), % at 10 µM; in the data active means binding response below about 67% or above about 130%
MEKK3 PB1 HTS = raises or lowers MEK5 binding to the human MEKK3 PB1 domain; binding response (% of control), % at 10 µM; Q99759; actives 1.4% (n = 290,000); bead-based flow cytometry, Alexa488-MEK5 binding to MEKK3; actives lie on both sides; 0 = blocked by unlabeled MEK5, 100 = vehicle; AID 1529;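 active means binding response more than 3 SD above or below the average of its plate-row segment, actives on both sides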;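 further: Alexa488 bead fluorescence after subtracting the streptavidin-only scavenger bead signal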
Target sequence (Q99759 whole entry, looked up, the tested form may be a part): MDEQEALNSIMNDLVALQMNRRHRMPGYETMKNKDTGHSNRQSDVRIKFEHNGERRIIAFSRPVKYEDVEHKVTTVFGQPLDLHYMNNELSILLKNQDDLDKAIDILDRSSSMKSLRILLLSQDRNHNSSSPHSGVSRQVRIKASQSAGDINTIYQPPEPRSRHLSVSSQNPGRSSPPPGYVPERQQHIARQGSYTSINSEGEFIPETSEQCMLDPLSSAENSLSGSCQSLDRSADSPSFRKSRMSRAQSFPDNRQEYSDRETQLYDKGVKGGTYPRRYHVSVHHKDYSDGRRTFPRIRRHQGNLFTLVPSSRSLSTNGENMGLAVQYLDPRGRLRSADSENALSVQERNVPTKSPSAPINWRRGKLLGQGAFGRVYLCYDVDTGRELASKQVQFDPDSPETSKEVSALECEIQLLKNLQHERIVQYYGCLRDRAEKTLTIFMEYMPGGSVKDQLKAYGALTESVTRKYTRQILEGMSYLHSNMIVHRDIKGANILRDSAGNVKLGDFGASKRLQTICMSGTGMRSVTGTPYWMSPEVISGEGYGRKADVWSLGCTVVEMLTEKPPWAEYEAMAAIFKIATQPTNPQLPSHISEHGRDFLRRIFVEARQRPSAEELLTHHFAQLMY
PREPL inh = inhibits the human prolyl oligopeptidase-like enzyme. Q4J6C6. recombinant PREPL, fluorescence polarization activity-based probe. inhibition, % at 5.96 µM. actives 0.68% (n = 320,000). AID 2751; in the data active means inhibition above about 43%
MEKK2wt confirm = raises or lowers MEK5 binding to wildtype human MEKK2, retest | shares compounds with MEKK3 PB1 HTS | bead flow cytometry, Alexa488-MEK5 binding to MEKK2 WT; actives lie on both sides | binding response (% of control), % at 10 µM | actives 2.4% (n = 5,900) | AID 1892; in the data active means binding response below about 16% or above about 210%; inactive means in between
MEKK2mut-MEK5 = signal of MEK5 binding to mutant human MEKK2, retest; shares compounds with MEKK3 PB1 HTS; bead flow cytometry, Alexa488-MEK5 binding to MEKK2 mutant; percent response, % at 10 µM; actives 2% (n = 5,900); AID 1893; in the data active means percent response mostly above about 71%, no sharp cut-off; inactive means mostly below about 38%;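 further: higher means compound restores mutant binding toward wildtype level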
MEKK3 confirm = MEKK3-MEK5 PB1 inhibition, single concentration confirmation; binding response (% of control), % at 10 µM; bead flow cytometry, Alexa488-MEK5 binding to MEKK3; stronger effect = lower value; actives 1.8% (n = 5,900); AID 1894; shares compounds with MEKK3 PB1 HTS;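 active means binding response below 72% of control, or above a set upper limit, though filed actives all read lower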
Numbers stand for hits; [ ] = another dose, or the depositor's remark. Sampled rows, rich in hits. Any-hit rate of the full collection: about 3.1%.

How did Cc1ccc(NC(=O)C(NC2CCCC2)c2ccccc2)cc1Cl (centres undefined) do in these assays?
UBC13 polyUb: inactive; Apaf-1 inh: inactive; MEKK2mut PB1 HTS: inactive; MEKK2wt PB1 HTS: 142; MEKK3 PB1 HTS: inactive; PREPL inh: inactive; MEKK2wt confirm: inactive; MEKK2mut-MEK5: inactive; MEKK3 confirm: inactive

How did CC1CN(Cc2c(O)ccc3c(=O)c(-c4ccccc4)coc23)CC(C)O1 (centres undefined) do in these assays?
UBC13 polyUb: inactive; Apaf-1 inh: inactive; MEKK2mut PB1 HTS: inactive; MEKK2wt PB1 HTS: inactive; MEKK3 PB1 HTS: inactive; PREPL inh: inactive

Results for O=C(NCCCN1CCCC1=O)c1cc(-c2cccnc2)nc2ccc(Cl)cc12 ?
UBC13 polyUb: inactive; Apaf-1 inh: inactive; MEKK2mut PB1 HTS: inactive; MEKK2wt PB1 HTS: inactive; MEKK3 PB1 HTS: 70[inhibitor]; PREPL inh: inactive; MEKK2wt confirm: inactive; MEKK2mut-MEK5: inactive; MEKK3 confirm: inactive

What do the screens show for `Cn1nc(C(=O)NCC2CCCO2)c2ccccc2c1=O` (centres undefined)?
UBC13 polyUb: inactive; Apaf-1 inh: inactive; MEKK2mut PB1 HTS: inactive; MEKK2wt PB1 HTS: inactive; MEKK3 PB1 HTS: 82[inhibitor]; PREPL inh: inactive; MEKK2wt confirm: inactive; MEKK2mut-MEK5: inactive; MEKK3 confirm: inactive

Results for COc1ccc(OC)c(NC(=O)CSc2nc3n[nH]c(C)c3c(=N)n2-c2cccc(Cl)c2C)c1 ?
UBC13 polyUb: inactive; Apaf-1 inh: inactive; MEKK2mut PB1 HTS: inactive; MEKK2wt PB1 HTS: inactive; MEKK3 PB1 HTS: inactive; PREPL inh: inactive

What do the screens show for `COc1cccc2cc(C(=O)OCc3ccccc3)c(=O)oc12`?
UBC13 polyUb: inactive; Apaf-1 inh: inactive; MEKK2mut PB1 HTS: inactive; MEKK2wt PB1 HTS: inactive; MEKK3 PB1 HTS: inactive; PREPL inh: inactive

Results for CCOC(=O)CNC(=O)/C=C/c1ccc2c(c1)OCO2 ?
UBC13 polyUb: inactive; Apaf-1 inh: inactive; MEKK2mut PB1 HTS: inactive; MEKK2wt PB1 HTS: inactive; MEKK3 PB1 HTS: inactive; PREPL inh: inactive

What do the screens show for `O=C(NNC(=O)C1CCN(C(=O)Nc2ccccc2)CC1)c1ccc([N+](=O)[O-])cc1`?
UBC13 polyUb: inactive; Apaf-1 inh: inactive; PREPL inh: inactive

How did CSc1cccc(CN2CCC(CO)(Cc3cccc(C(F)(F)F)c3)CC2)c1 do in these assays?
UBC13 polyUb: inactive; Apaf-1 inh: inactive; MEKK2mut PB1 HTS: inactive; MEKK2wt PB1 HTS: 138; MEKK3 PB1 HTS: inactive; PREPL inh: inactive; MEKK2wt confirm: inactive; MEKK2mut-MEK5: inactive; MEKK3 confirm: inactive

How did CCC[C@@H]1C[C@@H](C(=O)N[C@@H](C2O[C@H](SC)[C@H](O)[C@@H](O)[C@H]2O)[C@H](C)Cl)N(C)C1 (some centres undefined) do in these assays?
UBC13 polyUb: inactive; Apaf-1 inh: inactive; MEKK2mut PB1 HTS: inactive; MEKK2wt PB1 HTS: inactive; MEKK3 PB1 HTS: 50[inhibitor]; PREPL inh: inactive; MEKK2wt confirm: inactive; MEKK2mut-MEK5: inactive; MEKK3 confirm: inactive

What do the screens show for `O=C(NC1CCN(Cc2ccc3ccccc3c2)CC1)c1ccccc1`?
UBC13 polyUb: inactive; Apaf-1 inh: inactive; MEKK2mut PB1 HTS: inactive; MEKK2wt PB1 HTS: inactive; MEKK3 PB1 HTS: inactive; PREPL inh: inactive

What do the screens show for `OC1CCCN(Cc2ccc3ccc4cccc5ccc2c3c45)C1` (centres undefined)?
UBC13 polyUb: inactive; Apaf-1 inh: inactive; MEKK2mut PB1 HTS: inactive; MEKK2wt PB1 HTS: 140; MEKK3 PB1 HTS: inactive; PREPL inh: inactive; MEKK2wt confirm: inactive; MEKK2mut-MEK5: inactive; MEKK3 confirm: inactive

What do the screens show for `C#CCOCCOCCOCCNc1nc(N2CCN(C(=O)C([C@@H](C)CC)n3cc(C(N)COC(=O)C(F)(F)F)nn3)CC2)nc(N2CCN(C(=O)[C@H](CCCCN)n3cc(C(N)[C@H](C)CC)nn3)CC2)n1` (some centres undefined)?
UBC13 polyUb: 114; Apaf-1 inh: inactive; MEKK2mut PB1 HTS: 62; MEKK2wt PB1 HTS: 304; MEKK3 PB1 HTS: inactive; PREPL inh: inactive; MEKK2wt confirm: 237; MEKK2mut-MEK5: 86; MEKK3 confirm: inactive

What do the screens show for `Cc1ccc2nc(N(CCCN(C)C)C(=O)c3cc(-c4cccs4)nc4ccccc34)sc2c1`?
UBC13 polyUb: inactive; Apaf-1 inh: inactive; MEKK2mut PB1 HTS: 73; MEKK2wt PB1 HTS: 228; MEKK3 PB1 HTS: inactive; PREPL inh: inactive; MEKK2wt confirm: inactive; MEKK2mut-MEK5: inactive; MEKK3 confirm: inactive

How did O=C(O)c1ccc(COc2ccccc2Cl)cc1 do in these assays?
UBC13 polyUb: inactive; Apaf-1 inh: inactive; MEKK2mut PB1 HTS: inactive; MEKK2wt PB1 HTS: inactive; MEKK3 PB1 HTS: inactive; PREPL inh: inactive

Results for S=c1sc(SCCOc2ccccc2)nn1-c1ccccc1 ?
UBC13 polyUb: inactive; Apaf-1 inh: inactive; MEKK2mut PB1 HTS: inactive; MEKK2wt PB1 HTS: inactive; MEKK3 PB1 HTS: 132.0; PREPL inh: inactive; MEKK2wt confirm: inactive; MEKK2mut-MEK5: inactive; MEKK3 confirm: inactive

What do the screens show for `N#CNC(N)=Nc1cccc(Cl)c1`?
UBC13 polyUb: inactive; Apaf-1 inh: inactive; MEKK2mut PB1 HTS: inactive; MEKK2wt PB1 HTS: inactive; MEKK3 PB1 HTS: 122; PREPL inh: inactive; MEKK2wt confirm: inactive; MEKK2mut-MEK5: inactive; MEKK3 confirm: inactive

How did Cn1nc(C(C)(C)C)c([N+](=O)[O-])c1C(=O)NCCO do in these assays?
UBC13 polyUb: inactive; Apaf-1 inh: inactive; MEKK2mut PB1 HTS: inactive; MEKK2wt PB1 HTS: inactive; MEKK3 PB1 HTS: inactive; PREPL inh: inactive

What do the screens show for `COc1ccc2[nH]c3c(c2c1)CCN1C(=O)C(CC(=O)NCCC2=CCCCC2)C[C@H](C(=O)N2CCCCC2)[C@@]31CCc1ccccc1` (some centres undefined)?
Apaf-1 inh: inactive

Results for CCOC(=O)c1ccc(NC(=O)CSc2nnc(C3CCCCC3)n2C)cc1 ?
UBC13 polyUb: inactive; Apaf-1 inh: inactive; MEKK2mut PB1 HTS: inactive; MEKK2wt PB1 HTS: inactive; MEKK3 PB1 HTS: 126; PREPL inh: inactive; MEKK2wt confirm: inactive; MEKK2mut-MEK5: inactive; MEKK3 confirm: inactive

How did COc1ccc(C(=O)NC(=S)Nc2ccc(N3CCOCC3)cc2)cc1Cl do in these assays?
UBC13 polyUb: inactive; Apaf-1 inh: inactive; MEKK2mut PB1 HTS: inactive; MEKK2wt PB1 HTS: inactive; MEKK3 PB1 HTS: inactive; PREPL inh: inactive

Results for CCOc1ccc(S(=O)(=O)Oc2ccc3ccccc3c2)cc1 ?
UBC13 polyUb: inactive; Apaf-1 inh: inactive; MEKK2mut PB1 HTS: inactive; MEKK2wt PB1 HTS: inactive; MEKK3 PB1 HTS: 148; PREPL inh: inactive; MEKK2wt confirm: inactive; MEKK2mut-MEK5: inactive; MEKK3 confirm: inactive

How did c1ccc(Cn2nnc3ccccc32)cc1 do in these assays?
UBC13 polyUb: inactive; Apaf-1 inh: inactive; MEKK2mut PB1 HTS: inactive; MEKK2wt PB1 HTS: inactive; MEKK3 PB1 HTS: inactive; PREPL inh: inactive

What do the screens show for `COc1ccccc1C#Cc1ccc2c(=O)c3ccccc3n(C)c2c1`?
UBC13 polyUb: inactive; Apaf-1 inh: inactive; MEKK2mut PB1 HTS: inactive; MEKK2wt PB1 HTS: 66[inhibitor]; MEKK3 PB1 HTS: inactive; PREPL inh: inactive; MEKK2wt confirm: inactive; MEKK2mut-MEK5: inactive; MEKK3 confirm: inactive
